In brackets after ≈: the same amount, converted by molar mass.
Columns and labels:
[1] = Cytotoxicity against human NHFB cells after 48 hrs by SRB assay; assay type: cell-based
[2] = Cytotoxicity against human H460 cells after 48 hrs by SRB assay; assay type: functional, cell-based; conditions: NCI-H460, 48 h
[3] = Cytotoxicity against human H460/TaxR cells assessed as cell viability at 10 uM after 48 hrs by SRB assay; assay type: functional; conditions: read-out: Activity
Summary of the method: (§1)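 Single-concentration screen at 10 µM in normal human fibroblasts, NSCLC H460 cells and their drug-resistant H460_TaxR variant. Viability was read out by sulforhodamine B (SRB) staining and expressed relative to DMSO-treated cells, set as 100%.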

[4] = Cytotoxicity against human H460 cells assessed as cell viability at 10 uM after 48 hrs by SRB assay; assay type: functional; conditions: NCI-H460, 48 h, read-out: Activity; summary of the method: as §1
[5] = Cytotoxicity against human NHFB cells assessed as cell viability at 10 uM after 48 hrs by SRB assay; assay type: cell-based; conditions: read-out: Activity; summary of the method: as §1
[6] = Solubility in pH 7.4 buffer after 18 hrs by UV spectroscopy based microSol assay; assay type: physicochemical; conditions: for solubility: buffer, pH 7.4, 18 h; for solubility at 18 h: pH 7.4 buffer, pH 7.4
[7] = Cytotoxicity against human H460/TaxR cells after 48 hrs by SRB assay; assay type: functional, cell-based

Compound | EC50 [1] [µM] | EC50 [2] [µM] | viability at 10 µM [3] [%] | viability at 10 µM [4] [%] | viability at 48 h, 10 µM [5] [%] | solubility [6] [µg/mL] | EC50 [7] [µM] | solubility at 18 h [6] [µg/mL]
CN(C)c1ccc(/C=C2/SC(=Nc3ccccc3)NC2=O)cc1 | > 100 | 0.72 | 29.4 | 19.8 | 68.3 | 0.1 (≈ 0.309 µM) | 0.98 | 
CN(C)c1ccc(/C=C2/SC(=Nc3ccc(O)cc3)NC2=O)cc1 |  |  | 47.9 | 94.4 | 96.5 |  |  | 0.01 (≈ 0.0295 µM)
Cc1ccccc1/N=C1\NC(=O)/C(=C\c2ccc(N(C)C)cc2)S1 |  |  | 41 | 17.6 | 86.5 |  |  | 0.27 (≈ 0.8 µM)
CN(C)c1ccc(/C=C2/SC(=Nc3ccccc3Cl)NC2=O)cc1 |  |  | 39.3 | 8.82 | > 100 |  |  | 0.02 (≈ 0.0559 µM)
O=C1N=C(Nc2ccccc2)S/C1=C/c1ccc(N2CCNCC2)cc1 | > 100 | > 100 | 89.3 | > 100 | 97 | 1.68 (≈ 4.61 µM) | > 100 | 
CCN(CC)c1ccc(/C=C2/SC(Nc3ccccc3)=NC2=O)cc1 | > 100 | 6.9 | 30.1 | 19.5 | 96.9 | 0.1 (≈ 0.285 µM) | 9.9 | 
O=C1N=C(Nc2ccccc2)S/C1=C/c1ccc(N2CCOCC2)cc1 | > 100 | > 100 | 77.5 | 96.1 | 97.4 | 0.1 (≈ 0.274 µM) | > 100 | 
CN1CCN(c2ccc(/C=C3/SC(Nc4ccccc4)=NC3=O)cc2)CC1 | 6.4 | 1.4 | 11.3 | 13.9 | 93.8 | 0.35 (≈ 0.925 µM) | 2.5 | 
CCN(CC)c1ccc(/C=C2/SC(Nc3ccc(O)cc3)=NC2=O)cc1 |  |  | 48.2 | 94.3 | 93.7 |  |  | 
O=C1N=C(Nc2ccc(O)cc2)S/C1=C/c1ccc(N2CCOCC2)cc1 |  |  | > 100 | 88.9 | 92.8 |  |  | 0.19 (≈ 0.498 µM)
CN1CCN(c2ccc(/C=C3/SC(Nc4ccc(O)cc4)=NC3=O)cc2)CC1 |  |  | > 100 | > 100 | 94.3 |  |  | 0.01 (≈ 0.0253 µM)
O=C1N=C(Nc2ccc(O)cc2)S/C1=C/c1ccc(N2CCNCC2)cc1 |  |  | 85.5 | 83.9 | 98.9 |  |  | 13.9 (≈ 36.5 µM)
CCN(CC)c1ccc(/C=C2/SC(Nc3ccccc3Cl)=NC2=O)cc1 |  |  | 29.5 | 25.1 | 85 |  |  | 0.01 (≈ 0.0259 µM)
O=C1N=C(Nc2ccccc2Cl)S/C1=C/c1ccc(N2CCOCC2)cc1 |  |  | 41.4 | 48.2 | 94.2 |  |  | 0.05 (≈ 0.125 µM)
CN1CCN(c2ccc(/C=C3/SC(Nc4ccccc4Cl)=NC3=O)cc2)CC1 |  |  | 52.7 | 98.2 | 96 |  |  | 0.43 (≈ 1.04 µM)
O=C1N=C(Nc2ccccc2Cl)S/C1=C/c1ccc(N2CCNCC2)cc1 |  |  | 77.4 | 98.1 | 99.3 |  |  | 0.14 (≈ 0.351 µM)
CN(C)c1ccc(/C=C2/SC(Nc3ccc(Oc4ccccc4)cc3)=NC2=O)cc1 |  |  | 88.2 | > 100 | 100 |  |  | 0.01 (≈ 0.0241 µM)
CCN(CC)c1ccc(/C=C2/SC(Nc3ccc(Oc4ccccc4)cc3)=NC2=O)cc1 |  |  | 64.6 | > 100 | > 100 |  |  | 
O=C1N=C(Nc2ccc(Oc3ccccc3)cc2)S/C1=C/c1ccc(N2CCOCC2)cc1 |  |  | 46.8 | 72.6 | 98 |  |  | 0.1 (≈ 0.219 µM)

Compound | EC50 [1] [µM] | EC50 [2] [µM] | viability at 10 µM [3] [%] | viability at 10 µM [4] [%] | viability at 48 h, 10 µM [5] [%] | solubility [6] [µg/mL] | EC50 [7] [µM] | solubility at 18 h [6] [µg/mL]
CN1CCN(c2ccc(/C=C3/SC(Nc4ccc(Oc5ccccc5)cc4)=NC3=O)cc2)CC1 |  |  | 49.8 | 46.7 | 90.9 |  |  | 0.1 (≈ 0.212 µM)
O=C1N=C(Nc2ccc(Oc3ccccc3)cc2)S/C1=C/c1ccc(N2CCNCC2)cc1 |  |  | 45.4 | 49.3 | 82.9 |  |  | 0.1 (≈ 0.219 µM)
CCN(CC)c1ccc(/C=C2/SC(Nc3ccccc3C)=NC2=O)cc1 |  |  | 24.6 | 8.3 | 80.6 |  |  | 0.2 (≈ 0.547 µM)
Cc1ccccc1NC1=NC(=O)/C(=C\c2ccc(N3CCOCC3)cc2)S1 |  |  | 70.2 | 43.8 | 80.8 |  |  | 0.78 (≈ 2.06 µM)
Cc1ccccc1NC1=NC(=O)/C(=C\c2ccc(N3CCN(C)CC3)cc2)S1 |  |  | 34.3 | 88.6 | 80.2 |  |  | 0.89 (≈ 2.27 µM)
Cc1ccccc1NC1=NC(=O)/C(=C\c2ccc(N3CCNCC3)cc2)S1 |  |  | 50.1 | 65.1 | 62.8 |  |  | 3.83 (≈ 10.1 µM)
CN(C)c1ccc(/C=C2/SC(N(c3ccccc3)c3ccccc3)=NC2=O)cc1 | > 100 | > 100 |  |  |  |  | > 100 | 
CCN(CC)c1ccc(/C=C2/SC(N(c3ccccc3)c3ccccc3)=NC2=O)cc1 | > 100 | > 100 |  |  |  | 0.01 (≈ 0.0234 µM) | > 100 | 
O=C1N=C(N(c2ccccc2)c2ccccc2)S/C1=C/c1ccc(N2CCOCC2)cc1 | > 100 | > 100 |  |  |  | 0.01 (≈ 0.0226 µM) | > 100 | 
CN1CCN(c2ccc(/C=C3/SC(N(c4ccccc4)c4ccccc4)=NC3=O)cc2)CC1 | > 100 | > 100 |  |  |  | 0.11 (≈ 0.242 µM) | > 100 | 
O=C1N=C(N(c2ccccc2)c2ccccc2)S/C1=C/c1ccc(N2CCNCC2)cc1 | > 100 | > 100 |  |  |  | 0.15 (≈ 0.34 µM) | > 100 | 
CN(C)c1ccc(/C=C2/SC(N(C)c3ccccc3)=NC2=O)cc1 | > 100 | 0.08 |  |  |  | 0.5 (≈ 1.48 µM) | 0.16 | 
CCN(CC)c1ccc(/C=C2/SC(N(C)c3ccccc3)=NC2=O)cc1 | > 100 | 0.28 |  |  |  | 0.01 (≈ 0.0274 µM) | 0.43 | 
CN(C1=NC(=O)/C(=C\c2ccc(N3CCOCC3)cc2)S1)c1ccccc1 | > 100 | 8.9 |  |  |  | 5.06 (≈ 13.3 µM) | 2.9 | 
CN1CCN(c2ccc(/C=C3/SC(N(C)c4ccccc4)=NC3=O)cc2)CC1 | > 100 | > 100 |  |  |  | 18.91 (≈ 48.2 µM) | > 100 | 
CN(C1=NC(=O)/C(=C\c2ccc(N3CCNCC3)cc2)S1)c1ccccc1 | > 100 | > 100 |  |  |  | 3.89 (≈ 10.3 µM) | > 100 | 
CCCSc1ccc2nc(NC(=O)OC)[nH]c2c1 [ALBENDAZOLE] |  |  |  |  |  |  |  | 2.3 (≈ 8.67 µM)
NC(=O)N1c2ccccc2C=Cc2ccccc21 [CARBAMAZEPINE] |  |  |  |  |  | 22 (≈ 93.1 µM) |  | 
CNC(=C[N+](=O)[O-])NCCSCc1ccc(CN(C)C)o1 [RANITIDINE] |  |  |  |  |  | 33.7 (≈ 107 µM) |  | 

Source: ChEMBL document CHEMBL3399994, “Improving both aqueous solubility and anti-cancer activity by assessing progressive lead optimization libraries” (Bioorg Med Chem Lett, 2015)
